Measurements from article PMC3557458 (Journal of molecular biology, 2012).
Entries after “also recorded” stand apart in the source; their conditions may differ. Values belong to the molecule of their own block, whether it stands above or below them.

Tests used:
Bim and Bad BH3 peptides = type: binding, human; settings: FP competition, Bim-22 and Bad-22, Ki relative to Bcl-xL
How it was run: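 His6-tagged Bcl-xL variants (E. coli RP3098, Ni-NTA under native conditions) at 50 nM with 15 nM fluorescein-labelled peptide, which varied by variant, competed against serially diluted unlabelled peptide. Equilibrated ≥3 hr at ~25 °C; anisotropy read in duplicate. Ki values were fitted using direct-binding Kd values, then normalized to averaged parent-protein Ki.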

[1] = biological target: recombinant native Bcl-xL (human) (UniProt Q07817); test: fluorescence polarisation
RX1, recombinant (human) = RX1, recombinant (human) (UniProt Q07817); test: fluorescence polarisation
[2] = biological target: recombinant native Bcl-xL (human, UniProt Q07817-1 1-209); test: fluorescence polarisation
RX1 = RX1 (Homo sapiens, UniProt Q07817, A142G/F105L/F146A/L130I/Q111G/Q125V/S122I/V126A/Y101H); type: binding; settings: from Ki values of RX1 and Bcl-xL for Bim-22 and Bad-22
[3] = system: fluoresceinated Bim vs. Bad BH3; test: Fluorescence polarization direct binding of fluoresceinated Bim vs. Bad BH3; set-up: species or system human; settings: labeled peptide 5 nM, at least 1 hr, ~25 °C

Chain of recombinant native Bcl-xL (Q07817 1-209): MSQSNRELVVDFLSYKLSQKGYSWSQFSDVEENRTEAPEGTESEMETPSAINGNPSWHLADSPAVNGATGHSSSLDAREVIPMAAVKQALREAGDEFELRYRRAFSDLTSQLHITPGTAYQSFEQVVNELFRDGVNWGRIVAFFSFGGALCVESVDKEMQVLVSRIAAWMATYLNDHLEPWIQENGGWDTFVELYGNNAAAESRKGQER

Molecule: F105L: Bcl-xL point mutant F105L
- Bad vs. Bim binding preference of point mutation in the context of Bcl-xL (Bim and Bad BH3 peptides): favored Bim binding over Bad

Molecule: A104M: Bcl-xL point mutant A104M (not in RX1)
- Bad vs. Bim binding preference of point mutation in the context of Bcl-xL (Bim and Bad BH3 peptides): confirmed to be specific

Molecule: Bim-22, Bim BH3 peptide of 22 residues
- Ki [1]: 3 nM
- Ki (RX1, recombinant (human)): > 50000 nM

Molecule: L130I: Bcl-xL point mutant L130I
- Bad vs. Bim binding preference of point mutation in the context of Bcl-xL (Bim and Bad BH3 peptides): shown not to be

Molecule: F146A: Bcl-xL point mutant F146A
- Bad vs. Bim binding preference of point mutation in the context of Bcl-xL (Bim and Bad BH3 peptides): did not confer specificity

Molecule: S122I: Bcl-xL point mutant, Ser 122 to Ile
- Bad vs. Bim binding preference of point mutation in the context of Bcl-xL (Bim and Bad BH3 peptides): preferred binding Bad over Bim; also recorded: confirmed to be specific

Molecule: EQWAREIGAQLRRMADDLNAQYERRRQE [PUMA BH3 peptide]
- Ki [2]: < 0.1 nM

B1: RX1: Re-designed Bcl-xL variant: Y101H, F105L, Q111G, S122I, Q125V, V126A, L130I, A142G, F146A (protein)
chain: MSQSNRELVVDFLSYKLSQKGYSWSQFSDVEENRTEAPEGTESEMETPSAINGNPSWHLADSPAVNGATGHSSSLDAREVIPMAAVKQALREAGDEFELRHRRALSDLTSGLHITPGTAYQIFEVAVNEIFRDGVNWGRIVGFFSAGGALCVESVDKEMQVLVSRIAAWMATYLNDHLEPWIQENGGWDTFVELYGNNAAAESRKGQER
modifications: left off: His6, end not stated, state not stated
- specificity increase for Bad BH3 over Bim BH3 relative to native Bcl-xL (RX1): ≥ 1,000 fold
- preference for binding Bad over Bim, direct binding [3]: strong preference

More lines, now with the values ahead:

- Bad vs. Bim binding preference of point mutation in the context of Bcl-xL (Bim and Bad BH3 peptides): preferred binding Bad over Bim
Molecule: A142G: Bcl-xL point mutant A142G

- Ki [1]: 2 nM
- Ki (RX1, recombinant (human)): 33 nM
Molecule: Bad-22, Bad BH3 peptide of 22 residues

- Bad vs. Bim binding preference of point mutation in the context of Bcl-xL (Bim and Bad BH3 peptides): preferred binding Bad over Bim
Molecule: V126A: Bcl-xL point mutant V126A

- Ki [2]: < 0.1 nM
Molecule: LWAAQRYGRELRRMSDEFVDSFKKGLPR (peptide, UniProt Q92934 104-131, looked up) [Bad-28, recombinant Bad BH3 28-mer peptide]
